# Source: ChEMBL document CHEMBL1138579, “Synthesis of alkenyldiarylmethanes (ADAMs) containing benzo[d]isoxazole and oxazolidin-2-one rings, a new series of potent non-nucleoside HIV-1 reverse transcriptase inhibitors” (Eur J Med Chem, 2009)
# Target: Human immunodeficiency virus type 1 reverse transcriptase (Human immunodeficiency virus 1, UniProt Q72547)
# Experiment: Inhibition of HIV1 recombinant reverse transcriptase assessed as incorporation of [32P]GTP into poly(rC).oligo(dG) (rCdG) homopolymer template primer
# Method in brief: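 Purified recombinant HIV-1 RT, p66/51 heterodimer. Activity followed by [32P]GTP incorporation into poly(rC)·oligo(dG) homopolymer template-primer. IC50 taken as the mean of at least two separate experiments.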
row,SMILES,IC50
1,COC(=O)c1cc(/C(=C/CCN2CCOC2=O)c2cc(C)c3onc(OC)c3c2)cc(Cl)c1OC,5.88 µM
2,COC(=O)c1cc(/C(=C\CCN2CCOC2=O)c2cc(C)c3onc(OC)c3c2)cc(C)c1OC,0.63 µM
3,COc1noc2c(C)cc(/C(=C\CCN3CCOC3=O)c3cccc(C#N)c3)cc12,39.2 µM
4,COc1noc2c(C)cc(/C(=C\CCN3CCOC3=O)c3cc(C)c4oc(=O)n(C)c4c3)cc12,3.6 µM
5,COC(=O)c1cc(/C(=C/CCN2CCOC2=O)c2cc(C)c3onc(OC)c3c2)cc(C)c1OC,18.2 µM
6,COC(=O)CCC/C=C(/c1cc(C)c2onc(OC)c2c1)c1cc(C)c2oc(=O)n(C)c2c1,0.25 µM
7,COc1noc2c(C)cc(C(=CCCN3CCOC3=O)c3cc(C)c4onc(OC)c4c3)cc12,0.93 µM

# Test system: not listed separately
# Experiment: Cytotoxicity against human MT4 cells by MTT assay
# Type: cell-based
row,SMILES,CC50
1,Cc1ccnc2c1NC(=O)c1cccnc1N2C1CC1 [NEVIRAPINE],> 200 µM
